According to ChEMBL document CHEMBL1828575, “Design, synthesis and antiproliferative activities of biarylolefins based on polyhydroxylated and carbohydrate scaffolds” (Eur J Med Chem, 2011):

What was measured:
[1] = Cytotoxicity against human HL60R cells at 10^-5 M after 72 hrs by MTS assay; type: functional, HL-60; conditions: read-out: GI
In short: (§1)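 Cells grown in RPMI with 10% fetal calf serum, penicillin, streptomycin and fungizone under 5% CO₂. Plated in 96-well plates and dosed 24 h later with compound in DMSO (1% final DMSO; controls got DMSO alone). After 72 h, MTS was added for 3 h at 37 °C and A490 read. Inhibition = (1 − OD treated/OD control) × 100, in triplicate.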

[2] = Cytotoxicity against human MDA231 cells at 10^-5 M after 72 hrs by MTS assay; type: functional; conditions: MDA-MB-231, 72 h, read-out: GI
In short: (§2)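 Preliminary screen at 10^-5 and 10^-6 M. Cells were grown in RPMI with 10% fetal calf serum plus penicillin, streptomycin and fungizone under 5% CO₂, plated in 96-well plates, and dosed 24 h later from DMSO stocks (1% DMSO final, same in controls). After 72 h, MTS was added for 3 h at 37 °C and absorbance read at 490 nm. Inhibition was calculated as (1 − OD treated/OD control) × 100, in triplicate.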

[3] = Cytotoxicity against human HL60R cells at 10^-6 M after 72 hrs by MTS assay; type: functional; conditions: read-out: GI; in short: as §1
[4] = tested on: PC-3; assay: Cytotoxicity against human PC3 cells at 10^-5 M after 72 hrs by MTS assay; type: functional; conditions: PC-3, 72 h, read-out: GI; in short: as §2
[5] = tested on: MIA PaCa-2; assay: Cytotoxicity against human MIAPaCa2 cells at 10^-6 M after 72 hrs by MTS assay; type: functional; conditions: MIA PaCa-2, 72 h, read-out: GI
[6] = tested on: SF-268; assay: Cytotoxicity against human SF268 cells at 10^-5 M after 72 hrs by MTS assay; type: functional; conditions: SF-268, 72 h, read-out: GI; in short: as §2
[7] = Cytotoxicity against human MDA231 cells at 10^-6 M after 72 hrs by MTS assay; type: functional; conditions: MDA-MB-231, 72 h, read-out: GI; in short: as §2
[8] = tested on: HCT-15; assay: Cytotoxicity against human HCT15 cells at 10^-5 M after 72 hrs by MTS assay; type: functional; conditions: HCT-15, 72 h, read-out: GI; in short: as §1
[9] = tested on: HL-60; assay: Cytotoxicity against human HL60 cells at 10^-5 M after 72 hrs by MTS assay; type: functional; conditions: HL-60, 72 h, read-out: GI; in short: as §1
[10] = tested on: A549; assay: Cytotoxicity against human A549 cells at 10^-5 M after 72 hrs by MTS assay; type: functional; conditions: A549, 72 h, read-out: GI; in short: as §1
[11] = tested on: K562; assay: Cytotoxicity against human K562 cells at 10^-6 M after 72 hrs by MTS assay; type: functional; conditions: K562, 72 h, read-out: GI; in short: as §1
[12] = tested on: K562; assay: Cytotoxicity against human K562 cells at 10^-5 M after 72 hrs by MTS assay; type: functional; conditions: K562, 72 h, read-out: GI; in short: as §1
[13] = tested on: MCF7; assay: Cytotoxicity against human MCF7 cells at 10^-6 M after 72 hrs by MTS assay; type: functional; conditions: MCF7, 72 h, read-out: GI
[14] = tested on: SW-620; assay: Cytotoxicity against human SW620 cells assessed as cellular growth at 10 uM after 48 hrs by SRB assay; type: functional
[15] = tested on: M14; assay: Antitumor activity against human M14 cells after 48 hrs by SRB assay; type: functional; conditions: M14, 48 h
In short: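 NCI60 panel in RPMI 1640 with 5% FBS and 2 mM L-glutamine. Cells were plated at 5000–40,000/well by doubling time, held 24 h, then time-zero plates were TCA-fixed. Five concentrations (10-fold or half-log dilutions of DMSO stocks) were applied for 48 h at 37 °C, 5% CO2. Cells were fixed with cold TCA (10% final adherent, 16% suspension) and stained with 0.4% SRB. Bound dye was dissolved in 10 mM Tris and read at 515 nm. GI50, TGI and LC50 were calculated per line.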

[16] = tested on: HCC 2998; assay: Cytotoxicity against human HCC2998 cells assessed as cellular growth at 10 uM after 48 hrs by SRB assay; type: functional
In short: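 NCI60 single-dose screen of cells in RPMI 1640 with 5% FBS and 2 mM L-glutamine, preincubated 24 h at 37 °C, 5% CO₂. Cells were then exposed 48 h to compound added from DMSO stock. TCA-fixed, stained with 0.4% SRB in 1% acetic acid, dye solubilised in 10 mM Tris base and read at 515 nm. Growth is given as percent of untreated control.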

[17] = tested on: HL-60; assay: Cytotoxicity against human HL60 cells at 10^-6 M after 72 hrs by MTS assay; type: functional; conditions: HL-60, 72 h, read-out: GI; in short: as §1
[18] = tested on: HCT-116; assay: Cytotoxicity against human HCT116 cells at 10^-6 M after 72 hrs by MTS assay; type: functional; conditions: HCT-116, 72 h, read-out: GI; in short: as §1
[19] = tested on: HT-29; assay: Cytotoxicity against human HT-29 cells at 10^-5 M after 72 hrs by MTS assay; type: functional; conditions: HT-29, 72 h, read-out: GI; in short: as §1
[20] = tested on: RXF 393; assay: Cytotoxicity against human RXF393 cells assessed as cellular growth at 10 uM after 48 hrs by SRB assay; type: functional
[21] = tested on: SK-OV-3; assay: Cytotoxicity against human SKOV3 cells at 10^-6 M after 72 hrs by MTS assay; type: functional; conditions: SK-OV-3, 72 h, read-out: GI; in short: as §2
[22] = tested on: HT-29; assay: Cytotoxicity against human HT-29 cells at 10^-6 M after 72 hrs by MTS assay; type: functional; conditions: HT-29, 72 h, read-out: GI; in short: as §1
[23] = tested on: OVCAR-8; assay: Cytotoxicity against human OVCAR8 cells at 10^-6 M after 72 hrs by MTS assay; type: functional; conditions: OVCAR-8, 72 h, read-out: GI; in short: as §2
[24] = tested on: A549; assay: Cytotoxicity against human A549 cells at 10^-6 M after 72 hrs by MTS assay; type: functional; conditions: A549, 72 h, read-out: GI; in short: as §1
[25] = tested on: OVCAR-8; assay: Cytotoxicity against human OVCAR8 cells at 10^-5 M after 72 hrs by MTS assay; type: functional; conditions: OVCAR-8, 72 h, read-out: GI; in short: as §2
[26] = tested on: HCT-116; assay: Cytotoxicity against human HCT116 cells at 10^-5 M after 72 hrs by MTS assay; type: functional; conditions: HCT-116, 72 h, read-out: GI; in short: as §1
[27] = tested on: HCT-15; assay: Cytotoxicity against human HCT15 cells at 10^-6 M after 72 hrs by MTS assay; type: functional; conditions: HCT-15, 72 h, read-out: GI; in short: as §1
[28] = tested on: SK-OV-3; assay: Cytotoxicity against human SKOV3 cells at 10^-5 M after 72 hrs by MTS assay; type: functional; conditions: SK-OV-3, 72 h, read-out: GI; in short: as §2
[29] = tested on: MIA PaCa-2; assay: Cytotoxicity against human MIAPaCa2 cells at 10^-5 M after 72 hrs by MTS assay; type: functional; conditions: MIA PaCa-2, 72 h, read-out: GI
[30] = tested on: PC-3; assay: Cytotoxicity against human PC3 cells at 10^-6 M after 72 hrs by MTS assay; type: functional; conditions: PC-3, 72 h, read-out: GI; in short: as §2
[31] = tested on: SF-268; assay: Cytotoxicity against human SF268 cells at 10^-6 M after 72 hrs by MTS assay; type: functional; conditions: SF-268, 72 h, read-out: GI; in short: as §2
[32] = Cytotoxicity against human Hs 578T cells assessed as cellular growth at 10 uM after 48 hrs by SRB assay; type: functional

What does the source list for `COc1ccc(/C(=C2/O[C@@H]([C@H]3COC(C)(C)O3)[C@H]3OC(C)(C)O[C@@H]23)c2cc(OC)c(OC)c(OC)c2)cc1O`?
inhibition of growth at 10 µM [1]: 63%; inhibition of growth at 10 µM [2]: 79%; inhibition of growth at 1 µM [3]: 8%; inhibition of growth at 10 µM [4]: 71%; inhibition of growth at 1 µM [5]: 0%; inhibition of growth at 10 µM [6]: 68%; inhibition of growth at 1 µM [7]: 0%; inhibition of growth at 10 µM [8]: 66%; inhibition of growth at 10 µM [9]: 69%; inhibition of growth at 10 µM [10]: 35%; inhibition of growth at 1 µM [11]: 2%; inhibition of growth at 10 µM [12]: 82%; inhibition of growth at 1 µM [13]: 0%; Activity [14]: 15.44%; GI50 ([15]; read-out: GI50): 2.4 µM; CC50 ([15]; read-out: LC50 (the source's name)): > 100 µM; TGI ([15]; read-out: TGI): 5.9 µM; GI50 ([15]; read-out: pGI50 (converted)): 2.4 µM; CC50 ([15]; read-out: pLC50 (the source's name) (converted)): > 100 µM; TGI ([15]; read-out: pTGI (converted)): 5.89 µM; Activity [16]: 102.13%; inhibition of growth at 1 µM [17]: 2%; inhibition of growth at 1 µM [18]: 0%; inhibition of growth at 10 µM [19]: 3%; Activity [20]: 81.92%; inhibition of growth at 1 µM [21]: 0%; inhibition of growth at 1 µM [22]: 2%; inhibition of growth at 1 µM [23]: 0%; inhibition of growth at 1 µM [24]: 1%; inhibition of growth at 10 µM [25]: 17%; inhibition of growth at 10 µM [26]: 39%; inhibition of growth at 1 µM [27]: 3%; inhibition of growth at 10 µM [28]: 48%; inhibition of growth at 10 µM [29]: 30%; inhibition of growth at 1 µM [30]: 0%; inhibition of growth at 1 µM [31]: 7%; Activity [32]: 22.15%
